Reference: ChEMBL document CHEMBL3351561, “Discovery of 9-(1-anilinoethyl)-2-morpholino-4-oxo-pyrido[1,2-a]pyrimidine-7-carboxamides as PI3Kβ/δ inhibitors for the treatment of PTEN-deficient tumours” (Bioorg Med Chem Lett, 2014)
Values after ≈ are worked out from the molar mass of the structure shown.

Columns and labels:
Mus musculus [1] = assay: Inhibition of Akt phosphorylation in SCID mouse xenografted with PTEN-null human PC3 cells at 200 mg/kg, po measured after 30 mins; type: functional; settings: PC-3, 0.5 h
Summary of the method: (§1)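 SCID mice carrying PTEN-null PC3 prostate xenografts received a single oral dose as a suspension (50, 100 or 200 mg/kg).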

[2] = Intrinsic clearance in human hepatocytes measured per 10^6 cells; type: ADME, cell-based, Hepatocyte; settings: read-out: CLH
Summary of the method: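 Intrinsic clearance was measured in human hepatocytes and is expressed in µL/min/10^6 cells.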

[3] = target: T1, Phosphatidylinositol 4,5-bisphosphate 3-kinase catalytic subunit beta isoform (Homo sapiens, UniProt P42338); assay: Inhibition of PI3Kbeta in human MAD-MB-468 cells assessed as inhibition of Ser473 Akt phosphorylation by cellular potency assay
[4] = Total plasma concentration in SCID mouse xenografted with PTEN-null human PC3 cells at 200 mg/kg, po measured after 8 hrs; type: ADME, organism-based, PC-3; design: dose 200 mg/kg, route oral
Summary of the method: (§2)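 Total plasma concentration was measured in SCID mice carrying PC3 xenografts after a single oral dose given as a suspension (50, 100 or 200 mg/kg). Samples were taken at 0.5 to 8 h.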

[5] = target: T1, Phosphatidylinositol 4,5-bisphosphate 3-kinase catalytic subunit beta isoform; assay: Inhibition of human recombinant PI3Kbeta assessed as depletion of ATP substrate by Ultra Glo luciferase assay
Summary of the method: (§3)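 Enzyme IC50s are reported as the geometric mean of 3 or more values.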

[6] = Solubility of the compound in phosphate buffer at pH 7.4; type: physicochemical
Summary of the method: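 Solubility was measured from solid material in phosphate buffer at pH 7.4.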

[7] = Buffer/octanol partition coefficient, log D of the compound at pH 7.4 by shake flask method; type: physicochemical
Summary of the method: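 LogD at pH 7.4 was measured by shake-flask with a buffer/octanol volume ratio of 100:1.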

[8] = Total plasma concentration in SCID mouse xenografted with PTEN-null human PC3 cells at 200 mg/kg, po measured after 30 mins; type: ADME, organism-based, PC-3; design: dose 200 mg/kg, route oral; summary of the method: as §2
[9] = Total plasma concentration in SCID mouse xenografted with PTEN-null human PC3 cells at 200 mg/kg, po measured after 4 hrs; type: ADME, organism-based, PC-3; design: dose 200 mg/kg, route oral; summary of the method: as §2
[10] = Bioavailability in mouse plasma at 5 umol/kg, iv and 30 umol/kg, po; type: ADME, organism-based
Summary of the method: (§4)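 […] mice were dosed at 5 µmol/kg i.v. and 30 µmol/kg p.o. Clearance is given in mL/min/kg and oral bioavailability in %.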

Mus musculus [11] = assay: Inhibition of Akt phosphorylation in SCID mouse xenografted with PTEN-null human PC3 cells at 200 mg/kg, po measured after 4 hrs; type: functional; settings: PC-3, 4 h; summary of the method: as §1
Mus musculus [12] = assay: Inhibition of Akt phosphorylation in SCID mouse xenografted with PTEN-null human PC3 cells at 200 mg/kg, po measured after 8 hrs; type: functional; settings: PC-3, 8 h; summary of the method: as §1
[13] = target: T2, Phosphatidylinositol 4,5-bisphosphate 3-kinase catalytic subunit alpha isoform (Homo sapiens, UniProt P42336); assay: Inhibition of PI3Kalpha in human BT474 cells assessed as inhibition of […] Akt phosphorylation after 2 hrs by fluorescence assay; type: cell-based, BT-474
Summary of the method: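 BT474 cells were seeded in DMEM with 10% FCS and 1% glutamine and left to adhere overnight, then treated with compound in DMSO for 2 h at 37 °C and 5% CO2. Cells were lysed with a phosphatase/protease-inhibitor buffer. Lysate was captured on anti-total-Akt plates, probed with anti-phospho-Akt Thr308 and an HRP secondary, and read by fluorescence (ex 325/em 420 nm). Values are the geometric mean of ≥2 determinations.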

[14] = Clearance in mouse plasma at 5 umol/kg, iv and 30 umol/kg, po; type: ADME, organism-based; summary of the method: as §4
[15] = Fraction unbound in human plasma; type: ADME, cell-free
Summary of the method: (§5)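 Protein binding was measured in nude mouse plasma and in human plasma and is expressed as fraction unbound (%).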

[16] = Ratio of total plasma concentration in PTEN-null human PC3 cells xenografted in SCID mouse at 200 mg/kg, po single dose at 4 hrs to IC50 for PI3Kbeta in human […] cells; design: species or system PC-3
Summary of the method: (§6)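 SCID mice bearing PTEN-null PC3 prostate tumour xenografts got a single oral dose given as a suspension. Total plasma concentration was measured at the sampled time points (0.5, 4 or 8 h). The value is the […] cover over the PI3Kβ cellular IC50, which comes from inhibition of Ser473 Akt phosphorylation in PTEN-null MDA-MB-468 breast adenocarcinoma cells.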

[17] = Ratio of total plasma concentration in PTEN-null human PC3 cells xenografted in SCID mouse at 200 mg/kg, po single dose at 8 hrs to IC50 for PI3Kbeta in human […] cells; design: species or system PC-3; summary of the method: as §6
[18] = Apparent permeability from apical (pH 6.5) to […] of human Caco2 cells; type: ADME, cell-based; settings: Caco-2, pH 6.5
[19] = target: Phosphatidylinositol 4,5-bisphosphate 3-kinase catalytic subunit gamma isoform (Homo sapiens, UniProt P48736); assay: Inhibition of human recombinant PI3Kgamma assessed as depletion of ATP substrate by Ultra Glo luciferase assay; summary of the method: as §3
[20] = target: T2, Phosphatidylinositol 4,5-bisphosphate 3-kinase catalytic subunit alpha isoform; assay: Inhibition of human recombinant PI3Kalpha assessed as depletion of ATP substrate by Ultra Glo luciferase assay; summary of the method: as §3
[21] = Ratio of total plasma concentration in PTEN-null human PC3 cells xenografted in SCID mouse at 200 mg/kg, po single dose at 0.5 hrs to IC50 for PI3Kbeta in human […] cells; design: species or system PC-3; summary of the method: as §6
[22] = Fraction unbound in mouse plasma; type: ADME, cell-free; summary of the method: as §5
[23] = target: T3, Phosphatidylinositol 4,5-bisphosphate 3-kinase catalytic subunit delta isoform (Homo sapiens, UniProt O00329); assay: Inhibition of human recombinant PI3Kdelta assessed as depletion of ATP substrate by Ultra Glo luciferase assay; summary of the method: as §3
T3 sequence (O00329 whole entry): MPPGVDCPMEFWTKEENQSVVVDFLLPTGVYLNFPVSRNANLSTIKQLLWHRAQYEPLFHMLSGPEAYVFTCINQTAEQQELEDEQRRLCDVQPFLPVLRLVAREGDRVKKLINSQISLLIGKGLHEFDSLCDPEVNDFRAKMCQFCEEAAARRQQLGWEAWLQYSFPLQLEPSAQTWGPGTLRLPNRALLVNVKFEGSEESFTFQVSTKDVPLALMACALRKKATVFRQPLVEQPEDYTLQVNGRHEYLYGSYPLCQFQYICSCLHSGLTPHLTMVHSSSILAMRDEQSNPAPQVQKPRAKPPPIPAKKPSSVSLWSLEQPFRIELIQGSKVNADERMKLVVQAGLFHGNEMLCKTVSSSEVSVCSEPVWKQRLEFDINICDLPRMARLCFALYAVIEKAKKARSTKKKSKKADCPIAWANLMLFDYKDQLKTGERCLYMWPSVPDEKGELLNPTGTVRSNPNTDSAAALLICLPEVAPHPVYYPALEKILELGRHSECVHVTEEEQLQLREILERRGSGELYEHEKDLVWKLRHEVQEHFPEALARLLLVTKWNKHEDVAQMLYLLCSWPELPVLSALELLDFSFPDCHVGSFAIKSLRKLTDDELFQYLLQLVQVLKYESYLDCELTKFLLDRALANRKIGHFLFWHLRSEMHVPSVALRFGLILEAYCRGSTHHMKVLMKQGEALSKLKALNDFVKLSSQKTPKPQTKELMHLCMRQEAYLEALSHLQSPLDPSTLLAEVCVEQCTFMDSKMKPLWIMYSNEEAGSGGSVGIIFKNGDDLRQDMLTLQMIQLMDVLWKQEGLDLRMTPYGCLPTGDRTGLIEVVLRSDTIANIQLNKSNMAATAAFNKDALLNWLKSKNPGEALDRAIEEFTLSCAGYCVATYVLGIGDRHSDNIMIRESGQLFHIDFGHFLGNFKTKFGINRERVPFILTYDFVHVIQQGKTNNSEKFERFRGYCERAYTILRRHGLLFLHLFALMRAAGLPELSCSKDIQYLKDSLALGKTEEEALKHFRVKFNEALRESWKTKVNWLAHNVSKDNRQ

Mus musculus [24] = assay: Inhibition of Akt phosphorylation in SCID mouse xenografted with PTEN-null human PC3 cells at 50 mg/kg, po measured after 4 hrs; type: functional; settings: PC-3, 4 h; summary of the method: as §1
[25] = Ratio of total plasma concentration in PTEN-null human PC3 cells xenografted in SCID mouse at 50 mg/kg, po single dose at 4 hrs to IC50 for PI3Kbeta in human […] cells; design: species or system PC-3; summary of the method: as §6
[26] = Total plasma concentration in SCID mouse xenografted with PTEN-null human PC3 cells at 50 mg/kg, po measured after 30 mins; type: ADME, organism-based, PC-3; design: dose 50 mg/kg, route oral; summary of the method: as §2
Mus musculus [27] = assay: Inhibition of Akt phosphorylation in SCID mouse xenografted with PTEN-null human PC3 cells at 50 mg/kg, po measured after 30 mins; type: functional; settings: PC-3, 0.5 h; summary of the method: as §1
[28] = Total plasma concentration in SCID mouse xenografted with PTEN-null human PC3 cells at 50 mg/kg, po measured after 4 hrs; type: ADME, organism-based, PC-3; design: dose 50 mg/kg, route oral; summary of the method: as §2
[29] = Ratio of total plasma concentration in PTEN-null human PC3 cells xenografted in SCID mouse at 50 mg/kg, po single dose at 0.5 hrs to IC50 for PI3Kbeta in human […] cells; design: species or system PC-3; summary of the method: as §6
Homo sapiens = species on record: Homo sapiens; assay: Ratio of IC50 for PI3Kalpha human BT474 cells to IC50 PI3Kbeta in human […] cells
[30] = Ratio of total plasma concentration in PTEN-null human PC3 cells xenografted in SCID mouse at 100 mg/kg, po single dose at 0.5 hrs to IC50 for PI3Kbeta in human […] cells; design: species or system PC-3; summary of the method: as §6
Mus musculus [31] = assay: Inhibition of Akt phosphorylation in SCID mouse xenografted with PTEN-null human PC3 cells at 100 mg/kg, po measured after 4 hrs; type: functional; settings: PC-3, 4 h; summary of the method: as §1
[32] = Half life in mouse plasma at 5 umol/kg, iv and 30 umol/kg, po; type: ADME, organism-based
[33] = Total plasma concentration in SCID mouse xenografted with PTEN-null human PC3 cells at 100 mg/kg, po measured after 4 hrs; type: ADME, organism-based, PC-3; design: dose 100 mg/kg, route oral; summary of the method: as §2
[34] = Total plasma concentration in SCID mouse xenografted with PTEN-null human PC3 cells at 100 mg/kg, po measured after 30 mins; type: ADME, organism-based, PC-3; design: dose 100 mg/kg, route oral; summary of the method: as §2
[35] = Ratio of total plasma concentration in PTEN-null human PC3 cells xenografted in SCID mouse at 100 mg/kg, po single dose at 4 hrs to IC50 for PI3Kbeta in human MAD-MB-468 cells; design: species or system PC-3
Mus musculus [36] = assay: Inhibition of Akt phosphorylation in SCID mouse xenografted with PTEN-null human PC3 cells at 100 mg/kg, po measured after 30 mins; type: functional; settings: PC-3, 0.5 h; summary of the method: as §1

Chain of Phosphatidylinositol 4,5-bisphosphate 3-kinase catalytic subunit gamma isoform (P48736 whole entry, canonical isoform): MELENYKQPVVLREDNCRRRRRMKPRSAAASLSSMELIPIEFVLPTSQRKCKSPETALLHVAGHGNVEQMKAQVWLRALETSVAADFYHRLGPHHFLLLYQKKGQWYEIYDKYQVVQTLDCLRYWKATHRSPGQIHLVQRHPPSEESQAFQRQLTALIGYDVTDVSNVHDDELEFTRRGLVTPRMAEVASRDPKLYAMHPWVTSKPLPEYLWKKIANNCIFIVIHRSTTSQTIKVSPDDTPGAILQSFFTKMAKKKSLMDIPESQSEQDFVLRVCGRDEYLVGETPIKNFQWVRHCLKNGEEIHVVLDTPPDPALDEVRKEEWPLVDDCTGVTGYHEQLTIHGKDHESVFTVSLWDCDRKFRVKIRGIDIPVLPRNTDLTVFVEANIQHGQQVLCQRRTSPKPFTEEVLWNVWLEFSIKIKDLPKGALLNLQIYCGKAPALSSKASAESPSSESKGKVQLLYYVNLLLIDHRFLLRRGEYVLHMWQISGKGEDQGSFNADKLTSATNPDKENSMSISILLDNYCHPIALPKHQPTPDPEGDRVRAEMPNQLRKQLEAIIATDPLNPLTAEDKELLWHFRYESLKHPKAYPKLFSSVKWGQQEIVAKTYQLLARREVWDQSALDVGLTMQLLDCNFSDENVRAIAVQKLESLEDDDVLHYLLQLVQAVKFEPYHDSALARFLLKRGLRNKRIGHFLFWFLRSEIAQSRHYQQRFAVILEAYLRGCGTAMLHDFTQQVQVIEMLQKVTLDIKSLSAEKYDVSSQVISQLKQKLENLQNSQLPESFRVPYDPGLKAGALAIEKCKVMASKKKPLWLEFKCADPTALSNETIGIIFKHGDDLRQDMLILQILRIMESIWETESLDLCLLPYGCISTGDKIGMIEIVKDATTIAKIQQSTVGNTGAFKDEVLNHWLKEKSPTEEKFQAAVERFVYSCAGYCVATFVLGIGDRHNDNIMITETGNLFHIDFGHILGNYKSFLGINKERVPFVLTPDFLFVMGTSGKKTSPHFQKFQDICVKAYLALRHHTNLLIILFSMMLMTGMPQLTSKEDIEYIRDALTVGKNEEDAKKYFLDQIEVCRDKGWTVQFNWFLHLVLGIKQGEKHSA
T2 sequence (P42336 whole entry, canonical isoform): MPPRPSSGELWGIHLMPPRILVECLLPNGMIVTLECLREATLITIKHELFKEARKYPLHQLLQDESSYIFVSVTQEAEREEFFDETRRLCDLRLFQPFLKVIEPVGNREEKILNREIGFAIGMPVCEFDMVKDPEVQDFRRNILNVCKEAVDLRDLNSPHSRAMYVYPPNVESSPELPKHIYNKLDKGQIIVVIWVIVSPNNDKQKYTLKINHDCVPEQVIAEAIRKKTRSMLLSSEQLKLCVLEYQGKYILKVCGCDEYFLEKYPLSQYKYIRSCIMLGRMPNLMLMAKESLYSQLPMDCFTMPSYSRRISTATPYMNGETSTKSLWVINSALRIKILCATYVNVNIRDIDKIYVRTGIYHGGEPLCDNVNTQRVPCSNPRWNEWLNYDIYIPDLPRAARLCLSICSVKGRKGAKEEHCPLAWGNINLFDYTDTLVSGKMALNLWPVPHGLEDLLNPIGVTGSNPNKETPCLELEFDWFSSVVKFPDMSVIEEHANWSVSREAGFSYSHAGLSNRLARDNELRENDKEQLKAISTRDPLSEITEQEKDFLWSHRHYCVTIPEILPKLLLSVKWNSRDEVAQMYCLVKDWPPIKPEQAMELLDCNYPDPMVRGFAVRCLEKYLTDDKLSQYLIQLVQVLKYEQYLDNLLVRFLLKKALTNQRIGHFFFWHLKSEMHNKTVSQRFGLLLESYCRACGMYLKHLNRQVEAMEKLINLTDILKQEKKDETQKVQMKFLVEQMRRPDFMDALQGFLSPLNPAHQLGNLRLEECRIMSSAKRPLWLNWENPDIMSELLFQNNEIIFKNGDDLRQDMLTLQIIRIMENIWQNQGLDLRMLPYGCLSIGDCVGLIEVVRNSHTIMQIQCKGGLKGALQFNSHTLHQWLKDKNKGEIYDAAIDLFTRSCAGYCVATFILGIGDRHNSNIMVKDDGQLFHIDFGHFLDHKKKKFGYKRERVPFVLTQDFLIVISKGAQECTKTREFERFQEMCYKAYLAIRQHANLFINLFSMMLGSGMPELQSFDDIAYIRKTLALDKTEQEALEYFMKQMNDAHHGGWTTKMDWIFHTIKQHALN
T1 sequence (P42338 whole entry, canonical isoform): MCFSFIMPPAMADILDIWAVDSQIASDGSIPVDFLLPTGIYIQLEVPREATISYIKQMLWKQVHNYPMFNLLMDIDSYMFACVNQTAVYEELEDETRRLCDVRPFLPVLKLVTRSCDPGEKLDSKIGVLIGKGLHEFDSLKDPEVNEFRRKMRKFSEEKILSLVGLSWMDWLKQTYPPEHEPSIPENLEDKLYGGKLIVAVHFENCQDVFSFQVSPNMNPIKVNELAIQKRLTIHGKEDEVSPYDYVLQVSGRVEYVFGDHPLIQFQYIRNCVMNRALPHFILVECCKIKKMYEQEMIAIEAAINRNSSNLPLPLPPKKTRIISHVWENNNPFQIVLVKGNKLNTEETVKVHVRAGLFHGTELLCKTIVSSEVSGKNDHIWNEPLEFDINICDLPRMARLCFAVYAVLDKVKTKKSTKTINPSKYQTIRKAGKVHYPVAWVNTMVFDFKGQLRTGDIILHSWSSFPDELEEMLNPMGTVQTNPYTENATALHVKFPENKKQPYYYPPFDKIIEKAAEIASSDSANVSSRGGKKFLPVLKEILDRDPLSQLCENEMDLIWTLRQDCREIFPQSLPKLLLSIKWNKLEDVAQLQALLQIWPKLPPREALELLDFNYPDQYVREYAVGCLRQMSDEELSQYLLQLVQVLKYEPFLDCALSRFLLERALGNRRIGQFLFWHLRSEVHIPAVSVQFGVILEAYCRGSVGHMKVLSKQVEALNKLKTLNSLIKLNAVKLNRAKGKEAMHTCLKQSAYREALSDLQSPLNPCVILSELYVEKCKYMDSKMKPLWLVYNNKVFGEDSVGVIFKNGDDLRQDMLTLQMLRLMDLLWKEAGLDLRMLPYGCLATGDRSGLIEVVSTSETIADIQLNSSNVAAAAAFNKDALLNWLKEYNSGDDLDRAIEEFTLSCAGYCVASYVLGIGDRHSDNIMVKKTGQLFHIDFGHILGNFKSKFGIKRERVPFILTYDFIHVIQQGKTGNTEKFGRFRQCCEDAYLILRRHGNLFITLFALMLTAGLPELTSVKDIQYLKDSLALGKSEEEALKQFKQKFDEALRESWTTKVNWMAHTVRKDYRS

SMILES	hepatocyte CLint [2]	IC50 [3]	IC50 [5]	solubility [6]	logD [7]	bioavailability [10]	IC50 [13]	clearance [14]	fraction unbound [15]	Papp A→B [18]	IC50 [19]	IC50 [20]	fraction unbound [22]	IC50 [23]	Ratio IC50 (Homo sapiens)	further results
CC(Nc1ccc(F)c(F)c1)c1cc(C(=O)N(C)C)cn2c(=O)cc(N3CCOCC3)nc12 (single isomer, unassigned; (-))	9 µL/min/1e6 cells	34 nM	7 nM	20 µM (≈ 9.15 µg/mL)	2.7	35%	4700 nM	74 mL/min/kg	0.14	44 ×10⁻⁶ cm/s	3000 nM	340 nM	0.087	45 nM	–	inhibition in vivo at 200 mg/kg (Mus musculus [1]): 81%; concentration at 8 h [4]: 0.3 µM; concentration at 0.5 h [8]: 3.9 µM; concentration at 4 h [9]: 2.3 µM; inhibition in vivo at 200 mg/kg (Mus musculus [11]): 81%; inhibition in vivo at 200 mg/kg (Mus musculus [12]): 71%; Ratio [16]: 5.9; Ratio [17]: 2.5; Ratio [21]: 10
CC(Nc1cccc(Cl)c1F)c1cc(C(=O)NCCN(C)C)cn2c(=O)cc(N3CCOCC3)nc12 (single isomer, unassigned; (-))	–	4 nM	7 nM	–	2.7	39%	970 nM	10 mL/min/kg	0.033	0.9 ×10⁻⁶ cm/s	670 nM	92 nM	0.016	51 nM	240	inhibition in vivo at 50 mg/kg (Mus musculus [24]): 40%; Ratio [25]: 48; concentration at 0.5 h [26]: 21 µM; inhibition in vivo at 50 mg/kg (Mus musculus [27]): 26%; concentration at 4 h [28]: 12 µM; Ratio [29]: 83
CC(Nc1ccc(F)cc1)c1cc(C(=O)N(C)C)cn2c(=O)cc(N3CCOCC3)nc12 (single isomer, unassigned; (-))	3 µL/min/1e6 cells	62 nM	37 nM	130 µM (≈ 57.1 µg/mL)	2.3	70%	11600 nM	45 mL/min/kg	0.21	34 ×10⁻⁶ cm/s	13500 nM	1300 nM	0.12	230 nM	190	Ratio [30]: 140; inhibition in vivo at 100 mg/kg (Mus musculus [31]): 60%; half-life [32]: 1.1 h; concentration at 4 h [33]: 8.1 µM; concentration at 0.5 h [34]: 71 µM; Ratio [35]: 16; inhibition in vivo at 100 mg/kg (Mus musculus [36]): 85%
